From ChEMBL document CHEMBL2429728, “Novel Macrocyclic Amidinoureas: Potent Non-Azole Antifungals Active against Wild-Type and Resistant Candida Species” (2013)
Converted amounts (≈) assume the structure as drawn.

Columns and labels:
Type in all cases: functional
[1] = test system: Candida tropicalis; test: Antifungal activity against Candida tropicalis ATCC 200956 after 24 hrs by visually and spectrophotometric analysis; conditions: ATCC 200956, 24 h
How it was run: (§1)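 Read-out is MIC90 in μg/mL, scored at 24 h both by eye and spectrophotometrically. The panel is Candida isolates that earlier reports describe as amphotericin B-resistant, with amphotericin B run alongside as the reference drug.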

[2] = test system: Clavispora lusitaniae; test: Antifungal activity against Candida lusitaniae ATCC 60247 after 24 hrs by visually and spectrophotometric analysis; conditions: ATCC 60247, 24 h; how it was run: as §1
[3] = test system: Clavispora lusitaniae; test: Antifungal activity against Candida lusitaniae ATCC 24348 after 24 hrs by visually and spectrophotometric analysis; conditions: ATCC 24348, 24 h; how it was run: as §1
[4] = test system: Clavispora lusitaniae; test: Antifungal activity against Candida lusitaniae ATCC 200953 after 24 hrs by visually and spectrophotometric analysis; how it was run: as §1
[5] = test system: Clavispora lusitaniae; test: Antifungal activity against Candida lusitaniae ATCC 200952 after 24 hrs by visually and spectrophotometric analysis; how it was run: as §1
[6] = test system: Clavispora lusitaniae; test: Antifungal activity against Candida lusitaniae ATCC 200951 after 24 hrs by visually and spectrophotometric analysis; how it was run: as §1
[7] = test system: Clavispora lusitaniae; test: Antifungal activity against Candida lusitaniae ATCC 200950 after 24 hrs by visually and spectrophotometric analysis; conditions: ATCC 200950, 24 h; how it was run: as §1
[8] = test system: Candida albicans; test: Antifungal activity against Candida albicans ATCC 200955 after 24 hrs by visually and spectrophotometric analysis; conditions: ATCC 200955, 24 h
How it was run: (§2)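 Endpoint is MIC90, in μg/mL, read at 24 h by both visual inspection and spectrophotometry.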

[9] = test system: Nakaseomyces glabratus; test: Antifungal activity against fluconazole-resistant Candida glabrata DSY2271 increase expressing of CgCDR2 genes after 24 hrs by visually and spectrophotometric analysis; conditions: DSY2271, 24 h; how it was run: as §2
[10] = test system: Nakaseomyces glabratus; test: Antifungal activity against fluconazole-resistant Candida glabrata DSY2254 increase expressing of CgCDR1 and CgCDR2 genes after 24 hrs by visually and spectrophotometric analysis; conditions: DSY2254, 24 h; how it was run: as §2
[11] = test system: Nakaseomyces glabratus; test: Antifungal activity against fluconazole-resistant Candida glabrata DSY756 increase expressing of CgCDR1, CgCDR2, and CgSNQ2 genes after 24 hrs by visually and spectrophotometric analysis; conditions: DSY756, 24 h; how it was run: as §2
[12] = test system: Nakaseomyces glabratus; test: Antifungal activity against fluconazole-resistant Candida glabrata DSY754 increase expressing of CgCDR1 gene after 24 hrs by visually and spectrophotometric analysis; conditions: DSY754, 24 h; how it was run: as §2
[13] = test system: Nakaseomyces glabratus; test: Antifungal activity against fluconazole-resistant Candida glabrata DSY530 increase expressing of CgCDR1 gene after 24 hrs by visually and spectrophotometric analysis; conditions: DSY530, 24 h; how it was run: as §2
[14] = test system: Candida albicans; test: Antifungal activity against fluconazole-resistant Candida albicans DSY751 harboring ERG11 gene mutant and increase expressing of MDR1 gene after 24 hrs by visually and spectrophotometric analysis; conditions: DSY751, 24 h; how it was run: as §2
[15] = test system: Candida albicans; test: Antifungal activity against fluconazole-resistant Candida albicans DSY775 harboring ERG11 gene mutant and increase expressing of CDR1 and CDR2 genes after 24 hrs by visually and spectrophotometric analysis; conditions: DSY775, 24 h; how it was run: as §2
[16] = test system: Candida albicans; test: Antifungal activity against fluconazole-resistant Candida albicans DSY735 expressing high level of CDR1 and CDR2 genes after 24 hrs by visually and spectrophotometric analysis; conditions: DSY735, 24 h; how it was run: as §2
[17] = test system: Candida albicans; test: Antifungal activity against fluconazole-resistant Candida albicans DSY292 harboring ERG11 gene mutant and increase expressing of MDR1 gene after 24 hrs by visually and spectrophotometric analysis; conditions: DSY292, 24 h; how it was run: as §2
[18] = test system: Candida albicans; test: Antifungal activity against fluconazole-resistant Candida albicans DSY348 harboring ERG11 gene mutant and increase expressing of CDR1 and CDR2 genes after 24 hrs by visually and spectrophotometric analysis; conditions: DSY348, 24 h; how it was run: as §2
[19] = test system: Candida albicans; test: Antifungal activity against fluconazole-resistant Candida albicans DSY289 harboring ERG11 gene mutant and increase expressing of CDR1 and CDR2 genes after 24 hrs by visually and spectrophotometric analysis; conditions: DSY289, 24 h; how it was run: as §2
[20] = test system: Candida albicans; test: Antifungal activity against fluconazole-resistant Candida albicans DSY296 harboring ERG11 gene mutant and increase expressing of CDR1 and CDR2 genes after 24 hrs by visually and spectrophotometric analysis; conditions: DSY296, 24 h; how it was run: as §2
[21] = test system: Candida albicans; test: Antifungal activity against fluconazole-resistant Candida albicans DSY284 harboring ERG11 gene mutant and increase expressing of CDR1 and CDR2 genes after 24 hrs by visually and spectrophotometric analysis; conditions: DSY284, 24 h; how it was run: as §2
[22] = test system: Nakaseomyces glabratus; test: Antifungal activity against wild type Candida glabrata after 24 hrs by visually and spectrophotometric analysis
[23] = test system: Kluyveromyces marxianus; test: Antifungal activity against wild type Candida kefyr after 24 hrs by visually and spectrophotometric analysis
[24] = test system: Candida tropicalis; test: Antifungal activity against wild type Candida tropicalis after 24 hrs by visually and spectrophotometric analysis
[25] = test system: Candida parapsilosis; test: Antifungal activity against wild type Candida parapsilosis ATCC 34136 after 24 hrs by visually and spectrophotometric analysis; conditions: Lodderomyces parapsilosis, ATCC 34136, 24 h
[26] = test system: Pichia kudriavzevii; test: Antifungal activity against wild type Candida krusei ATCC 14243 after 24 hrs by visually and spectrophotometric analysis; conditions: ATCC 14243, 24 h
[27] = test system: Meyerozyma guilliermondii; test: Antifungal activity against wild type Candida guilliermondii after 24 hrs by visually and spectrophotometric analysis
[28] = test system: Candida albicans; test: Antifungal activity against wild type Candida albicans ATCC 60193 after 24 hrs by visually and spectrophotometric analysis; conditions: ATCC 60193, 24 h

Row | Compound | MIC90 [1] [µg/mL] | MIC90 [2] [µg/mL] | MIC90 [3] [µg/mL] | MIC90 [4] [µg/mL] | MIC90 [5] [µg/mL] | MIC90 [6] [µg/mL] | MIC90 [7] [µg/mL] | MIC90 [8] [µg/mL] | MIC90 [9] [µg/mL] | MIC90 [10] [µg/mL] | MIC90 [11] [µg/mL] | MIC90 [12] [µg/mL] | MIC90 [13] [µg/mL] | MIC90 [15] [µg/mL] | MIC90 [16] [µg/mL] | MIC90 [17] [µg/mL] | MIC90 [18] [µg/mL] | MIC90 [19] [µg/mL] | MIC90 [20] [µg/mL] | MIC90 [21] [µg/mL] | other results
1 | C/C=C/CNC(=N)NCCCCCCCCN1CCCCCOC(=O)CCNC(=N)NC1=O.O=C(O)C(F)(F)F | 16 | 4 | 8 | 8 | 4 | 4 | 8 | 4 | 32 | 64 | 64 | 32 | 32 | 16 | 16 | 16 | 8 | 8 | 16 | 8 | MIC90 [14]: 16 µg/mL; MIC90 [22]: 32 µg/mL; MIC90 [23]: 16 µg/mL; MIC90 [24]: 16 µg/mL; MIC90 [25]: 8 µg/mL; MIC90 [26]: 32 µg/mL; MIC90 [27]: 8 µg/mL; MIC90 [28]: 16 µg/mL
2 | N=C(NCCCCCCCCN1CCCCCCCCNC(=N)NC1=O)NCC1CC1.O=C(O)C(F)(F)F | 2 | 4 | 2 | 2 | 1 | 2 | 4 | 1 | 16 | 32 | 16 | 16 | 16 | 2 | 1 | 2 | 2 | 1 | 2 | 1 | MIC90 [14]: 2 µg/mL; MIC90 [22]: 16 µg/mL; MIC90 [23]: 4 µg/mL; MIC90 [24]: 0.5 µg/mL; MIC90 [25]: 2 µg/mL; MIC90 [26]: 4 µg/mL; MIC90 [27]: 2 µg/mL; MIC90 [28]: 1 µg/mL
3 | C=CCNC(=N)NCCCCCCCCN1CCCCCCCCNC(=N)NC1=O.O=C(O)C(F)(F)F | 1 | 2 | 1 | 4 | 2 | 2 | 2 | 1 | 32 | 32 | 16 | 32 | 16 | 2 | 1 | 2 | 1 | 1 | 2 | 1 | MIC90 [22]: 32 µg/mL; MIC90 [23]: 4 µg/mL; MIC90 [24]: 0.5 µg/mL; MIC90 [25]: 4 µg/mL; MIC90 [26]: 0.5 µg/mL; MIC90 [27]: 2 µg/mL; MIC90 [28]: 1 µg/mL
4 | C/C=C/CNC(=N)NCCCCCCCCN1CCCCOC(=O)CCNC(=N)NC1=O.O=C(O)C(F)(F)F | 16 | 4 | 4 | 8 | 4 | 4 | 8 | 8 | 64 | 128 | 128 | 64 | 64 | 16 | 8 | 16 | 8 | 8 | 16 | 16 | MIC90 [14]: 16 µg/mL; MIC90 [22]: 64 µg/mL; MIC90 [23]: 32 µg/mL; MIC90 [24]: 32 µg/mL; MIC90 [25]: 32 µg/mL; MIC90 [26]: 64 µg/mL; MIC90 [27]: 32 µg/mL; MIC90 [28]: 32 µg/mL
5 | C/C=C/CNC(=N)NCCCCCCCCN1CCCCCCCCNC(=N)NC1=O | – | – | – | – | – | – | – | – | – | – | – | – | – | – | – | – | – | – | – | – | MIC50 [22]: 20 µg/mL (≈ 45.9 µM); MIC50 [24]: 1.25 µg/mL (≈ 2.87 µM); MIC50 [25]: 5 µg/mL (≈ 11.5 µM); MIC50 [26]: 5 µg/mL (≈ 11.5 µM); MIC50 [28]: 2.5 µg/mL (≈ 5.74 µM)
6 | C[C@@H]1[C@H](O)[C@@H](C)/C=C/C=C/C=C/C=C/C=C/C=C/C=C/[C@H](O[C@@H]2O[C@H](C)[C@@H](O)[C@H](N)[C@@H]2O)C[C@@H]2O[C@](O)(C[C@@H](O)C[C@@H](O)[C@H](O)CC[C@@H](O)C[C@@H](O)CC(=O)O[C@H]1C)C[C@H](O)[C@H]2C(=O)O [AMPHOTERICIN B] | 8 (≈ 8.66 µM) | 0.125 (≈ 0.135 µM) | 0.125 (≈ 0.135 µM) | 1 (≈ 1.08 µM) | 2 (≈ 2.16 µM) | 1 (≈ 1.08 µM) | 1 (≈ 1.08 µM) | 2 (≈ 2.16 µM) | – | – | – | – | – | – | – | – | – | – | – | – | –
7 | OC(Cn1cncn1)(Cn1cncn1)c1ccc(F)cc1F [FLUCONAZOLE] | – | – | – | – | – | – | – | – | 64 (≈ 209 µM) | 128 (≈ 418 µM) | 128 (≈ 418 µM) | 64 (≈ 209 µM) | 64 (≈ 209 µM) | 128 (≈ 418 µM) | 64 (≈ 209 µM) | 64 (≈ 209 µM) | 32 (≈ 104 µM) | 256 (≈ 836 µM) | 128 (≈ 418 µM) | 256 (≈ 836 µM) | MIC90 [14]: 256 µg/mL (≈ 836 µM); MIC90 [22]: 16 µg/mL (≈ 52.2 µM); MIC90 [23]: 1 µg/mL (≈ 3.27 µM); MIC90 [24]: 2 µg/mL (≈ 6.53 µM); MIC90 [25]: 0.5 µg/mL (≈ 1.63 µM); MIC90 [26]: 256 µg/mL (≈ 836 µM); MIC90 [27]: 4 µg/mL (≈ 13.1 µM); MIC90 [28]: 2 µg/mL (≈ 6.53 µM)
8 | C[C@@H](c1ncncc1F)[C@](O)(Cn1cncn1)c1ccc(F)cc1F [VORICONAZOLE] | – | – | – | – | – | – | – | – | 0.125 (≈ 0.358 µM) | 2 (≈ 5.73 µM) | 4 (≈ 11.5 µM) | 2 (≈ 5.73 µM) | 0.5 (≈ 1.43 µM) | 8 (≈ 22.9 µM) | 2 (≈ 5.73 µM) | 2 (≈ 5.73 µM) | 0.25 (≈ 0.716 µM) | 8 (≈ 22.9 µM) | 8 (≈ 22.9 µM) | 4 (≈ 11.5 µM) | MIC90 [14]: 0.25 µg/mL (≈ 0.716 µM)
